Measured values taken from ChEMBL document CHEMBL3297715, “Potent cytotoxic arylnaphthalene lignan lactones from Phyllanthus poilanei” (J Nat Prod, 2014).
Calls of active or inactive are those of the source. No cut-off for these calls is given here.

Tests used:
HT-29 [1] = experiment: Induction of apoptosis in human HT-29 cells assessed as caspase-3 activation by measuring cleaved caspase-3 level at 1 to 10 uM after 24 hrs by western blot analysis; type: functional, cell-based
In short: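 HT-29 cells exposed 24 h to a range of concentrations. Lysed in NP-40/HEPES pH 7.5/0.5 M NaCl buffer with protease and phosphatase inhibitors. Resolved on 4–15% SDS-PAGE and immunoblotted with rabbit monoclonal cleaved caspase-3 (Asp175) antibody. Representative of three independent experiments.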

HT-29 [2] = experiment: Induction of apoptosis in human HT-29 cells assessed as early apoptotic cells at 1 uM after 72 hrs by flow cytometry (reference value: 3.93%); type: functional
HT-29 [3] = experiment: Induction of apoptosis in human HT-29 cells assessed as early apoptotic cells at 5 uM after 72 hrs by flow cytometry (reference value: 3.93%); type: functional
HT-29 [4] = experiment: Induction of apoptosis in human HT-29 cells assessed as late apoptotic cells at 5 uM after 72 hrs by flow cytometry (reference value: 8.60%); type: functional
HT-29 [5] = experiment: Induction of apoptosis in human HT-29 cells assessed as late apoptotic cells at 1 uM after 72 hrs by flow cytometry (reference value: 8.60%); type: functional
HT-29 [6] = experiment: Cytotoxicity against human HT-29 cells; type: functional, cell-based
In short: (§1)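 Paired cancer (HT-29 colon) and normal (CCD-112CoN colon) human cell lines, same screening method for both. Paclitaxel and etoposide as positive controls. IC50 from nonlinear regression. Triplicate measurements, representative of two independent experiments.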

[7] = Cytotoxicity against human CCD-112CoN cells; type: cell-based; in short: as §1
HT-29 [8] = experiment: Antitumor activity against human HT-29 cells xenografted in immunodeficient NCr nu/nu mouse assessed as inhibition of cell growth at 10 to 20 mg/kg, ip qd for 4 days administered from day 3 to day 6 post-implantation measured on day 7; type: functional, organism-based
In short: (§2)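 HT-29 human colon cancer cells in hollow fibres implanted in 8–9-week-old NCr nu/nu mice. Drug in DMSO/Cremophor, diluted with water to 13% DMSO and 25% Cremophor. Doses 5.0–20.0 mg/kg ip once daily for 4 days (days 3–6); vehicle control; paclitaxel 5 mg/kg. Fibres retrieved day 7. Modified MTT net growth (day 7 minus day 0) relative to vehicle; n=3 treated; Student's t test.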

HT-29 [9] = experiment: Antitumor activity against human HT-29 cells xenografted in immunodeficient NCr nu/nu mouse assessed as inhibition of cell growth at 5 mg/kg, ip qd for 4 days administered from day 3 to day 6 post-implantation measured on day 7; type: functional, organism-based; design: dose 5 mg/kg; in short: as §2
[10] = molecular target: DNA topoisomerase 2-alpha (Homo sapiens) (UniProt P11388); experiment: Inhibition of topoisomerase 2-alpha (unknown origin)-mediated relaxation of supercoiled pBR322 DNA at 100 uM by ethidium bromide staining based agarose gel electrophoresis
DNA topoisomerase 2-alpha (Homo sapiens), sequence (P11388 whole entry): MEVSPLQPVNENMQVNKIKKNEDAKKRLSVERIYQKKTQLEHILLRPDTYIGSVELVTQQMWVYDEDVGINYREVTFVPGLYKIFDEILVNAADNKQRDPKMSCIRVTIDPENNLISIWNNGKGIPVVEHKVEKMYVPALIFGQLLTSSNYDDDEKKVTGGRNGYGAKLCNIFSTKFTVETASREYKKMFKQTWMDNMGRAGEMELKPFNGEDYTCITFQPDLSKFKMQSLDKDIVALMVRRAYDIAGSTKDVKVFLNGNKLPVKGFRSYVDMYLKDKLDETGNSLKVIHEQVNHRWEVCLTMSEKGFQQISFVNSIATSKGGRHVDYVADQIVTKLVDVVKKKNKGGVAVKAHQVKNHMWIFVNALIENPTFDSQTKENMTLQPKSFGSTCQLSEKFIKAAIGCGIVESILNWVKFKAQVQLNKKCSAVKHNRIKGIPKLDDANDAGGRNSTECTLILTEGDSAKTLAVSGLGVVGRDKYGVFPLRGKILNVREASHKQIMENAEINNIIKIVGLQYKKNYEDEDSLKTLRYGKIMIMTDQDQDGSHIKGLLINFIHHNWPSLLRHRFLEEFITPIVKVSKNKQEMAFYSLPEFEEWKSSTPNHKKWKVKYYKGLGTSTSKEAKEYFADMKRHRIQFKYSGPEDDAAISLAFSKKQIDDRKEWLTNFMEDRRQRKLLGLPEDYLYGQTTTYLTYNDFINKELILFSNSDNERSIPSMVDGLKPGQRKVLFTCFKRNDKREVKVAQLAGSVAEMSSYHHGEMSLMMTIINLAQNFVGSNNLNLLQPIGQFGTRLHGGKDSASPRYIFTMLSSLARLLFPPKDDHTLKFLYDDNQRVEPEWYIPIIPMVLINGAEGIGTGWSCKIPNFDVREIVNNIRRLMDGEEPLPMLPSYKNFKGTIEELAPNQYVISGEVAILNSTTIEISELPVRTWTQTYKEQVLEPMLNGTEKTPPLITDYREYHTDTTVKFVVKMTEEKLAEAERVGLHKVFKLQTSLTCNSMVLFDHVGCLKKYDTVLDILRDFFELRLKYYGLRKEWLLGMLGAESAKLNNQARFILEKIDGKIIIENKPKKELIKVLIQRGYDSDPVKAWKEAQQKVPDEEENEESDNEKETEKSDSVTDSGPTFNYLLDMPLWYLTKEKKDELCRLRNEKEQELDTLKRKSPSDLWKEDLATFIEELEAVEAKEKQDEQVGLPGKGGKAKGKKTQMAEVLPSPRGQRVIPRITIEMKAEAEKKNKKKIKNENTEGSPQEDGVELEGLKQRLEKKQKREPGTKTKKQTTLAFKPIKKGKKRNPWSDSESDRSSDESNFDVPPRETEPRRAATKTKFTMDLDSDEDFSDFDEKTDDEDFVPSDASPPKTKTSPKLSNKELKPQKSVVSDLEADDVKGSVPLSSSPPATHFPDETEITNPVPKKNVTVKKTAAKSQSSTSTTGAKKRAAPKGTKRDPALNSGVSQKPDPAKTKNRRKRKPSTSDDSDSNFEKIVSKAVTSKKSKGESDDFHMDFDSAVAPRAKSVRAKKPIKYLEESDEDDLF

Mus musculus = experiment: Toxicity in immunodeficient NCr nu/nu mouse xenografted with human HT-29 cells at 5 to 20 mg/kg, ip qd for 4 days administered from day 3 to day 6 post-implantation; type: organism-based; design: dose 5-20 mg/kg, route intraperitoneal; conditions: in vivo, 96 h
In short: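 NCr nu/nu mice bearing hollow-fibre HT-29 implants. Dosed ip once daily for 4 days at 5.0–20.0 mg/kg in 13% DMSO/25% Cremophor/water. Body weight recorded daily and signs of toxicity observed until sacrifice on day 7.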

HT-29 [11] = experiment: Antitumor activity against human HT-29 cells xenografted in ip dosed immunodeficient NCr nu/nu mouse assessed as inhibition of cell growth administered qd for 4 days from day 3 to day 6 post-implantation measured on day 7; type: functional, organism-based; in short: as §2

Structure (SMILES)	IC50 (HT-29 [6]) [µM]	IC50 [7] [µM]	inhibition [10]	other results
COc1cc([C@@H]2c3cc4c(cc3[C@@H](O[C@@H]3O[C@@H]5CO[C@@H](C)O[C@H]5[C@H](O)[C@H]3O)[C@H]3COC(=O)[C@H]23)OCO4)cc(OC)c1O [ETOPOSIDE]				Activity (HT-29 [1]): inactive; Activity (HT-29 [2]): 12.9%; Activity (HT-29 [3]): 12.5%; Activity (HT-29 [4]): 25.3%; Activity (HT-29 [5]): 19.8%
COc1cc2c(O[C@@H]3OC[C@H](O)[C@H](OC(C)=O)[C@H]3O)c3c(c(-c4ccc5c(c4)OCO5)c2cc1OC)C(=O)OC3	1.8			
CC(=O)O[C@H]1C(=O)[C@@]2(C)[C@H]([C@H](OC(=O)c3ccccc3)[C@]3(O)C[C@H](OC(=O)[C@H](O)[C@@H](NC(=O)c4ccccc4)c4ccccc4)C(C)=C1C3(C)C)[C@]1(OC(C)=O)CO[C@@H]1C[C@@H]2O [PACLITAXEL]		23		
COc1cc2c(O[C@@H]3OC[C@H](OC(C)=O)[C@H](O)[C@H]3O)c3c(c(-c4ccc5c(c4)OCO5)c2cc1OC)C(=O)OC3	1.8			
COc1cc2c(O)c3c(c(-c4ccc5c(c4)OCO5)c2cc1OC)C(=O)OC3 [DIPHYLLIN]	7.6			
COc1cc2c(OC)c3c(c(-c4ccc5c(c4)OCO5)c2cc1OC)C(=O)OC3 [JUSTICIDIN A]	> 10			
COc1cc2c(O[C@@H]3OC[C@H](OC(C)=O)[C@H](OC(C)=O)[C@H]3O)c3c(c(-c4ccc5c(c4)OCO5)c2cc1OC)C(=O)OC3	0.17	> 100	inactive	Activity (HT-29 [1]): Active; inhibition (HT-29 [8]): Active; Activity (HT-29 [2]): 28.2%; inhibition (HT-29 [9]): inactive; Activity (HT-29 [3]): 30.3%; Activity (HT-29 [4]): 38%; Activity (HT-29 [5]): 27.3%; Activity (Mus musculus): Non-toxic; inhibition (HT-29 [11]): Dose-dependent effect
COc1cc2c(O[C@@H]3OC[C@H](O)[C@H](O)[C@H]3O)c3c(c(-c4ccc5c(c4)OCO5)c2cc1OC)C(=O)OC3 [ACUTISSIMALIGNAN A]	3.2	> 100	inactive	
COc1cc2c(O[C@@H]3OC[C@H](OC(C)=O)[C@H](OC(C)=O)[C@H]3OC(C)=O)c3c(c(-c4ccc5c(c4)OCO5)c2cc1OC)C(=O)OC3	0.11		inactive	
COc1cc2c(O[C@@H]3O[C@H](CO)[C@@H](O)[C@H](O)[C@H]3O)c3c(c(-c4ccc5c(c4)OCO5)c2cc1OC)C(=O)OC3	> 10			
